Screening data (PubChem)
Compounds with a hit are over-represented: about 5.2% of the library has one in this group of screens.
ALR inh – human ALR oxidase inhibition via reduced H2O2. P55789. purified ALR, DTT oxidation, H2O2 HRP-luminol luminescence. inhibition, % (concentration not given with the values). 290,000 tested, 3.8% active;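 active = mean replicate inhibition above about 79%, with every replicate also reaching it, limit read from the data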
Target sequence (P55789 whole entry, looked up): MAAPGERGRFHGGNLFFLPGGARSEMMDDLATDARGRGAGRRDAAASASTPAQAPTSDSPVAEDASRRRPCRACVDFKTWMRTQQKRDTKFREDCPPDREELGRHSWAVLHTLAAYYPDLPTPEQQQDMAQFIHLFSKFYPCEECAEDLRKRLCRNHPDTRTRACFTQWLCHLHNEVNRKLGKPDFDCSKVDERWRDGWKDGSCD
ZTA DNA inh – blocks Epstein-Barr virus ZTA, an EBNA-1 counter-screen. 320,000 tested, 0.15% active. inhibition, % at 11 µM. P03206. ZTA-DNA binding, fluorescence polarization; in the data active = inhibition above about 33%
Target sequence (P03206 whole entry, looked up): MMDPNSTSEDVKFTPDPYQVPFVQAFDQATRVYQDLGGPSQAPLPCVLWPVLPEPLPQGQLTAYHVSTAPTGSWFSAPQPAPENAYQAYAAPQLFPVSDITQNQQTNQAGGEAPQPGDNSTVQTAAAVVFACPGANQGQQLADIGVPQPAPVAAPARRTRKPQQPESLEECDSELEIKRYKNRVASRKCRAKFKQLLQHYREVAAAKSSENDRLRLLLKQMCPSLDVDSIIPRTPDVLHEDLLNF
EBNA-1 inh – blocks EBNA-1 binding to DNA | AID 1950 | inhibition, % at 14.8 µM | 300,000 tested, 0.34% active | EBNA-1 DNA binding, fluorescence polarization; in the data active = inhibition above about 28%
HCV NS3 hel inh – HCV NS3 helicase inhibition; NS3 helicase DNA unwinding, Cy5 molecular beacon fluorescence; inhibition, % at 10.9 µM; 290,000 tested, 0.56% active; AID 1800;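 active = inhibition above the mean of all tested compounds plus 3 SD, set per campaign, cut at about 35% in these data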;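 also: 0% = DMSO wells and 100% = thioflavine S control wells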
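assay system = NS3 helicase fragment of HCV | buffer or medium = MOPS pH 6.5, MgCl2, DTT, Tween20, BSA | timing = 60 min unwinding reaction at 25 °C after ATP addition | signal = Cy5 beacon fluorescence read at start and 1 h | read-out basis = % inhibition of unwinding | control set = low DMSO, high thioflavine S at 110 µM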
PfM18AAP inh – blocks P. falciparum M18 aspartyl aminopeptidase; inhibition, % at 7.35 µM; 290,000 tested, 1.2% active; AID 1822; recombinant PfM18AAP, H-Glu-NHMec fluorogenic cleavage;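 active = inhibition above the campaign mean inhibition over all tested compounds plus 3 SD, cut at about 28% in these data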;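 also: 0% = plate median of test compound wells and 100% = 2 mM ZnCl2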
core dimer inh – HCV core protein dimerization inhibition | TR-FRET GST/Flag-core106 dimerization, 1536-well | inhibition, % at 5 µM | 300,000 tested, 0.33% active | AID 1899;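 active = inhibition above the mean of all tested compounds plus 3 SD, set per screening campaign, cut at about 45% in these data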
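Assay system: GST-tagged and Flag-tagged HCV core protein residues 1-106 / Times: compound-protein-antibody incubation 4 h at 22.5 °C / Signal: time-resolved FRET, ex 340 nm, em 617 and 671 nm / Evaluation: % inhibition based on acceptor/donor emission ratio / Benchmarks: wells lacking GST-core106 and wells with excess unlabelled core106 / Repeats: singlicate, one well per compound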
The depositor's hits bear a star.

`O=C(c1nc2ccccn2c1CNCCCn1cccn1)N1CCCC1` gave ALR inh 3, ZTA DNA inh -26, EBNA-1 inh -10, HCV NS3 hel inh -7, PfM18AAP inh 1 and core dimer inh 1.
Screening Cc1ccc(-n2c(N)c(C(=O)N3CCCCC3)sc2=S)cc1 returned ALR inh 8, ZTA DNA inh 1, EBNA-1 inh -4, HCV NS3 hel inh 2, PfM18AAP inh -25 and core dimer inh -1.
CC1CCCCN1c1nnc(N)s1 (stereo not drawn) was read as ALR inh 53, ZTA DNA inh 13, EBNA-1 inh 14, HCV NS3 hel inh -5, PfM18AAP inh 6 and core dimer inh 2.
CN(C)CC/C=C1\c2ccccc2Sc2ccc(Cl)cc21 was read as ALR inh -9, ZTA DNA inh 2, EBNA-1 inh -2, HCV NS3 hel inh -81, PfM18AAP inh -3 and core dimer inh -8.
Screening Cc1cc(S(=O)(=O)N2CCOCC2)ccc1OCC(=O)NCCN1CCOCC1 returned ALR inh 10, ZTA DNA inh 3, EBNA-1 inh 11, HCV NS3 hel inh 2, PfM18AAP inh 1 and core dimer inh 3.
CCNc1nc(NCC)n2c(SCC(=O)c3ccccc3F)nnc2n1 was read as ALR inh 94*, ZTA DNA inh -8, EBNA-1 inh -8, HCV NS3 hel inh 0, PfM18AAP inh 4 and core dimer inh -4.
COc1ccccc1C(NC(C)=O)c1c(O)ccc2ccc(O)cc12 (stereo not drawn) was read as ALR inh 95*, ZTA DNA inh 9, EBNA-1 inh 2 and core dimer inh 2.
COc1cc(OC)cc(OC(=O)C2CCN(C(=O)c3ccc(Cl)cc3)CC2)c1 was read as ALR inh -33 and ZTA DNA inh 4.
`O=C1c2c(O)cc(O)cc2O[C@@]12c1c(cc(O)c3c1O[C@H](c1ccc(O)cc1)[C@@H](O)C3)O[C@@H]2c1ccc(O)cc1` gave ALR inh 99*, ZTA DNA inh 1, EBNA-1 inh -4, HCV NS3 hel inh 14, PfM18AAP inh 24 and core dimer inh -7.
For CCN(CC)S(=O)(=O)c1ccc(NC(=O)COC(=O)c2ccc(-n3nc(C)cc3C)cc2)cc1 the results were ALR inh -3, ZTA DNA inh -5, EBNA-1 inh -7, HCV NS3 hel inh -7, PfM18AAP inh 0 and core dimer inh 10.
For c1ccc(CCCN2CCOCC2)cc1 the results were ALR inh 2, HCV NS3 hel inh 1 and PfM18AAP inh -3.
Screening Cc1cccc(OCC(=O)Nc2ccc3c(c2)nc(CCN2CCN(c4ccccn4)CC2)n3C)c1 returned ALR inh -7, ZTA DNA inh 3, EBNA-1 inh 6, HCV NS3 hel inh -28, PfM18AAP inh 0 and core dimer inh 4.
`O=C(N/N=C/c1ccc(O)cc1O)c1ccc(CN2C(=O)c3cccc4cccc2c34)cc1` gave ALR inh -19, ZTA DNA inh -30, EBNA-1 inh 10, HCV NS3 hel inh -2, PfM18AAP inh 8 and core dimer inh 54*.
Cc1cc2c(ncn2Cc2ccccc2)c(N)c1C was read as ALR inh 93*, ZTA DNA inh 0, EBNA-1 inh 1, HCV NS3 hel inh 11, PfM18AAP inh -10 and core dimer inh -10.
CCn1c(O)c(C=Nc2ccccc2)sc1=S was read as ALR inh 6, ZTA DNA inh 6, EBNA-1 inh 8, HCV NS3 hel inh 16, PfM18AAP inh 5 and core dimer inh -5.
CCN1C(=O)/C(=C2\Sc3ccccc3N2CC)OC1=S was read as ALR inh 3, ZTA DNA inh 1, EBNA-1 inh 4, HCV NS3 hel inh 7, PfM18AAP inh -3 and core dimer inh 2.
`O=C1CC(c2ccco2)Cc2nc(Nc3nc(-c4ccccc4)c4ccccc4n3)ncc21` (stereo not drawn) gave ZTA DNA inh 9, EBNA-1 inh 10, HCV NS3 hel inh 7, PfM18AAP inh 5 and core dimer inh 59*.
`O=C1ON=C(c2ccccc2)/C1=C/c1ccc(O)cc1` gave ALR inh 87*, ZTA DNA inh 24, EBNA-1 inh 14, HCV NS3 hel inh 10, PfM18AAP inh -10 and core dimer inh 11.
`COc1ccccc1-n1c(CNC(=O)c2cccc([N+](=O)[O-])c2C)n[nH]c1=S` gave ALR inh 46, ZTA DNA inh -15, EBNA-1 inh -14, HCV NS3 hel inh -4, PfM18AAP inh 23 and core dimer inh -5.
